The values that follow come from ChEMBL document CHEMBL3352465, “The SAR development of substituted purine derivatives as selective CB2 agonists for the treatment of chronic pain” (Bioorg Med Chem Lett, 2014).

Bounds are passed on as bounds.

In general, EC50 refers to the midpoint of the concentration-response curve. By inhibition is commonly meant the share of the control response that was lost under treatment. A lower inhibition goes with little suppression.

Data set [1] is described as follows: Drug metabolism in dog liver microsomes at 2 uM after 0.5 hr by LC/MS/MS analysis. Format: ADME, Canis lupus familiaris. As to conditions: read-out: Drug metabolism. In general terms: Liver microsomes are vesicles of endoplasmic reticulum, rich in cytochrome P450 enzymes.
Data set [2] concerns the target T1, Cannabinoid receptor 1 (Homo sapiens, UniProt P21554). The data set can be described thus: Agonist activity at human CB1 receptor expressed in Sf9 cells by [35S]-GTPgammaS binding assay. The format is functional. (In general: GTPγS resists hydrolysis and so accumulates on activated G proteins.)
Data set [3] can be described thus: Drug metabolism in human liver microsomes at 2 uM after 0.5 hr by LC/MS/MS analysis. The format is ADME. The settings on record: read-out: Drug metabolism.
The species named for a further data set is Rattus norvegicus. The data set can be described thus: Inhibition of GABA gated chloride channel in rat cortex at 10 uM by radioligand binding assay. In short, it runs like this:
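Radioligand binding to GABA-gated chloride channels from rat, run by an outside contract lab.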

Data set [4] can be described thus: Drug metabolism in rat liver microsomes at 2 uM after 0.5 hr by LC/MS/MS analysis. As to conditions: read-out: Drug metabolism. Format: ADME.
Data set [5] addresses T2, Cannabinoid receptor 2 (Homo sapiens, UniProt P34972). The data set is described as follows: Agonist activity at human CB2 receptor expressed in CHO cells by [35S]-GTPgammaS binding assay relative to control. The format is functional, cell-based.
Data set [6] concerns the target T2, Cannabinoid receptor 2. The data set can be described thus: Agonist activity at human CB2 receptor expressed in CHO cells by [35S]-GTPgammaS binding assay. Format: functional, cell-based.
The target of data set [7] is T1, Cannabinoid receptor 1. The data set can be described thus: Agonist activity at human CB1 receptor expressed in Sf9 cells by [35S]-GTPgammaS binding assay relative to control. The format is functional.

T2 sequence (P34972 whole entry): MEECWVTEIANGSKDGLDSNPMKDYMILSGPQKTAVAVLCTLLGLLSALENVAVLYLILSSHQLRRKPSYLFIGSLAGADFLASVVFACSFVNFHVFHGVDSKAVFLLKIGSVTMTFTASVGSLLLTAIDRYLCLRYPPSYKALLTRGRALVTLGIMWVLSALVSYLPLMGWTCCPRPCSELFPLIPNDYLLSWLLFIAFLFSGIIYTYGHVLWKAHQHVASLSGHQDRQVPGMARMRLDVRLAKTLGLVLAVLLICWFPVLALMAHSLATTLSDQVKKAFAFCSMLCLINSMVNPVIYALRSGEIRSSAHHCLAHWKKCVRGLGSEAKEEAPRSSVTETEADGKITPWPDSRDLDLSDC
T1 sequence (P21554 whole entry): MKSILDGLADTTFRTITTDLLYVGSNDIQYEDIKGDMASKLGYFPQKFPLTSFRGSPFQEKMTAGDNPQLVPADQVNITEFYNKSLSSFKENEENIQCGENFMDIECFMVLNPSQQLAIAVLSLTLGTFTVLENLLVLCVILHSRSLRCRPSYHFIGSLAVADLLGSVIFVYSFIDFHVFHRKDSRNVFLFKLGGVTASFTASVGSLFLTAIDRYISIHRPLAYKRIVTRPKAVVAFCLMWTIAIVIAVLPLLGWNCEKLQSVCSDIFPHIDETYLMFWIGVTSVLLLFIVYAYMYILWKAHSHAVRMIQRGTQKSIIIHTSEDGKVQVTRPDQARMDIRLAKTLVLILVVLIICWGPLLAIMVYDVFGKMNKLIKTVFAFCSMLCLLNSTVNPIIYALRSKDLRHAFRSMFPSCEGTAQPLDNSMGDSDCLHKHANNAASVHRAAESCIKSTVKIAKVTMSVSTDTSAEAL

On to `Cc1nc(N2CCN(C)CC2)c2nc(-c3ccccc3Cl)n(CC(C)(C)O)c2n1`, for which the metabolised at 0.5 h, 2 µM in data set [1] is 52%; in data set [3], 24%; in data set [4] it was 92%. For the same compound, the EC50 on Cannabinoid receptor 1 [2] was greater than 100000 nM; at Cannabinoid receptor 2 [6], 5.9 nM. The inhibition in the data set listed under Rattus norvegicus was found to be 83%. The Efficacy on Cannabinoid receptor 2 [5] turned out to be 85.4%.
Compound `CCN1CCN(c2nc(C)nc3c2nc(-c2ccccc2Cl)n3CCOC)CC1` yielded an inhibition in the data set filed under Rattus norvegicus of 97%.
As to `Cc1nc(N2CCN(C)CC2)c2nc(-c3ccccc3Cl)n(C(C)(C)CO)c2n1`, the metabolised at 0.5 h, 2 µM stood at 90% in data set [1], 43% in data set [3] and 93% in data set [4]. Moreover, the EC50 at Cannabinoid receptor 1 [2] stood at 5000 nM; at Cannabinoid receptor 2 [6] it was 12.5 nM. The Efficacy at Cannabinoid receptor 1 [7] turned out to be 43.2%; on Cannabinoid receptor 2 [5], 72.6%. Besides, the inhibition in the data set listed under Rattus norvegicus amounted to 20%.
For `CCN1CCN(c2nc(C)nc3c2nc(-c2ccccc2Cl)n3C(COC)COC)CC1`, the metabolised at 0.5 h, 2 µM in data set [1] came to 66%; in data set [3] it was 35%; in data set [4], 58%. For the same compound, the EC50 was greater than 100000 nM on Cannabinoid receptor 1 [2] and 5 nM on Cannabinoid receptor 2 [6]. The compound also yielded an inhibition in the data set filed under Rattus norvegicus of less than 10%. The compound also yielded an Efficacy on Cannabinoid receptor 2 [5] of 69.3%.
